Results on 1 molecule are retold here after ChEMBL document CHEMBL1649152, “Pharmacokinetics of hydroxychloroquine and its clinical implications in chemoprophylaxis against malaria caused by Plasmodium vivax” (Antimicrob Agents Chemother, 2009).

SMILES strings stand for the structures. Activity calls are given as the source filed them. No cut-off for these calls is given here.

The nature of data set [1]: Terminal half life in healthy human at 400 mg, po administered as single dose. Particulars: in vivo, read-out: beta t1/2 (converted). The data set is classed as ADME, organism-based. Put shortly:
(§1)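 Six healthy subjects (study Ia), fasted from 10 h before to 4 h after the oral dose; serial plasma sampled up to 314 h. Plasma extracted with diethyl ether, then reversed-phase HPLC on a C18 column with fluorescence detection (ex 320/em 370 nm). Noncompartmental analysis: Cmax and Tmax observed; terminal t1/2 = ln2/λz; AUC by linear-log trapezoidal, AUCinf extrapolated.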

Data set [2] relates to Homo sapiens. The data set is described as follows: Cmax in healthy human plasma assessed as bisdesethylchloroquine level at 400 mg, po administered as single dose. Further details: dose 400 mg, route oral. The data set is classed as ADME, organism-based. The note with it: in vivo. Put shortly:
as §1

A short description of data set [3]: AUC (last) in healthy human at 400 mg, po administered as single dose. The data set is classed as ADME, organism-based. Further details: dose 400 mg, time 0 - last, route oral. Particulars: plasma. The method, boiled down: as §1
Data set [4] has as its system Homo sapiens. The data set is described as follows: Tmax in healthy human assessed as bisdesethylchloroquine level at 400 mg, po administered as single dose. The note with it: in vivo. The data set is classed as ADME, organism-based. Put shortly:
as §1

In data set [5] the test system is Homo sapiens. Kind of data set: Ratio of AUC for desethylchloroquine level to AUC for compound in healthy human at 400 mg, po administered as single dose. Format: ADME, organism-based. The note with it: in vivo. Put shortly:
(§2)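 Six healthy volunteers in study Ia, fasted from 10 h before to 4 h after dosing, sampled serially up to 314 h. Plasma was stored at –70°C, ether-extracted from ammonia-alkalinised plasma with an internal standard, and assayed by C18 RP-HPLC with fluorescence (ex 320/em 370 nm). Calibration was 10–2,000 ng/ml for parent and 5–200 ng/ml for DCQ/BDCQ. Metabolite and parent AUCs came from noncompartmental linear-log trapezoidal analysis with λz extrapolation to infinity.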

Data set [6] is described as follows: Apparent peripheral distribution volume in healthy human at 400 mg, po administered as single dose. Format: ADME, organism-based. The note with it: in vivo, read-out: Vz/F.
The nature of data set [7]: AUC (infinity) in healthy human at 400 mg, po administered as single dose. The data set is classed as ADME, organism-based. Further details: dose 400 mg, time infinity, route oral. Particulars: plasma. Put shortly:
as §1

Data set [8] is described as follows: Apparent oral clearance in healthy human at 400 mg, po administered as single dose. The data set is classed as ADME, organism-based. The note with it: in vivo.
Data set [9] has as its system Homo sapiens. The data set is described as follows: Terminal half life in healthy human assessed as bisdesethylchloroquine level at 400 mg, po administered as single dose. The data set is classed as ADME, organism-based. The note with it: in vivo. Put shortly:
as §1

Data set [10] concerns Homo sapiens. The data set is described as follows: Cmax in healthy human plasma assessed as desethylchloroquine level at 400 mg, po administered as single dose. Format: ADME, organism-based. Particulars: in vivo. Further details: dose 400 mg, route oral. The method, boiled down: as §1
Data set [11] relates to Homo sapiens. The data set is described as follows: AUC (last) in healthy human assessed as desethylchloroquine level at 400 mg, po administered as single dose. The data set is classed as ADME, organism-based, Plasma. Further details: dose 400 mg, time 0 - last, route oral. The note with it: in vivo. Put shortly: as §1
Data set [12] has as its system Homo sapiens. Kind of data set: AUC (infinity) in healthy human assessed as desethylchloroquine level at 400 mg, po administered as single dose. Format: ADME, organism-based, Plasma. The note with it: in vivo. Further details: dose 400 mg, route oral, time infinity. The method, boiled down: as §1
In data set [13] the test system is Homo sapiens. The data set is described as follows: Terminal half life in healthy human assessed as desethylchloroquine level at 400 mg, po administered as single dose. Format: ADME, organism-based. The note with it: in vivo. Put shortly:
as §1

Data set [14] has as its system Homo sapiens. The data set is described as follows: AUC (last) in healthy human assessed as bisdesethylchloroquine level at 400 mg, po administered as single dose. Format: ADME, organism-based, Plasma. The arrangement: dose 400 mg, route oral, time 0 - last. Particulars: in vivo. Put shortly: as §1
The subject of data set [15] is Homo sapiens. Kind of data set: AUC (infinity) in healthy human assessed as bisdesethylchloroquine level at 400 mg, po administered as single dose. The arrangement: dose 400 mg, time infinity, route oral. The note with it: in vivo. Format: ADME, organism-based, Plasma. Put shortly: as §1
The nature of data set [16]: Cmax in healthy human plasma at 400 mg, po administered as single dose. The data set is classed as ADME, organism-based. The arrangement: dose 400 mg, route oral. The method, boiled down: as §1
Data set [17] can be described thus: Tmax in healthy human at 400 mg, po administered as single dose. Particulars: in vivo. The data set is classed as ADME, organism-based. Put shortly:
as §1

In another data set the test system is Plasmodium vivax. Kind of data set: Antimalarial activity against Plasmodium vivax infected in patient assessed as prophylaxis at 400 mg, po once a week.
In data set [18] the test system is Homo sapiens. Kind of data set: Ratio of AUC for bisdesethylchloroquine level to AUC for compound in healthy human at 400 mg, po administered as single dose. The data set is classed as ADME, organism-based. Particulars: in vivo. The method, boiled down: as §2
The test system of data set [19] is Homo sapiens. Kind of data set: Tmax in healthy human assessed as desethylchloroquine level at 400 mg, po administered as single dose. Format: ADME, organism-based. Particulars: in vivo. The method, boiled down: as §1

Consider `CCN(CCO)CCCC(C)Nc1ccnc2cc(Cl)ccc12` (stereo not given) [HYDROXYCHLOROQUINE], for which the half-life in [1] was 172 h. The Cmax was 360 nM in the data set on Homo sapiens [2], 60 nM in the data set with Homo sapiens [10] and 1220 nM in data set [16]. The AUC(0-t) in [3] was 75.4 µM·h. Moreover, the results for the Tmax (with Homo sapiens [4]; in data set [17]; in the data set on Homo sapiens [19]) were 72.8 h, 2.4 h and 6.1 h, respectively. The Ratio was determined as 0.39 in the data set on Homo sapiens [5] and 0.63 in the data set with Homo sapiens [18]. Also, the Vd/F in [6] was 2850 L. The molecule further displayed an AUC(0-inf) in data set [7] of 102 µM·h. For the same molecule, the CL/F in data set [8] is 200 mL/min. The “beta t1/2” value came out at 241 h in the data set on Homo sapiens [9] and 549.9 h in the data set on Homo sapiens [13]. Moreover, the AUC was determined as 12.2 µM·h in the data set with Homo sapiens [11], 37.7 µM·h in the data set on Homo sapiens [12], 34 µM·h with Homo sapiens [14] and 53.6 µM·h in the data set on Homo sapiens [15]. Moreover, the result in the data set with Plasmodium vivax was inactive.

What is called Cmax is the highest concentration seen after dosing. In general, AUC(0-t) refers to the area under the concentration-time curve up to a stated or last time point. A higher AUC(0-t) goes with more exposure. Usually Tmax stands for the time from dosing to the highest level. As usually defined, the AUC(0-inf) is total exposure, with the tail of the curve extrapolated. Low readings indicate low exposure, high ones high exposure. Broadly, the CL/F is clearance divided by bioavailability, as obtained after extravascular dosing. As usually defined, the AUC is the area under the concentration-time curve, a measure of exposure.
